Two molecules from publication PMC6844228 (International Journal of Nanomedicine, 2019) can be followed below.

The test system of one data set is mouse sarcoma S180 cells. In words: Cell Counting Kit-8 cytotoxicity assay, S180. The conditions noted are these: S-180, 48 h. The class given is cell-based. The method in brief: (§1)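 Cells were seeded at 5×10^3 per well in DMEM with 10% FBS, 100 μg/mL streptomycin and 100 IU/mL penicillin, then held 24 h at 37°C under 5% CO2. Medium was replaced with test compound at CA4-equivalent concentrations of 0.0025, 0.025, 0.25, 2.5, 25, 125 and 250 μM for 48 h. Then 10% CCK-8 was added for 1.5 h at 37°C and A450 read. Viability was calculated against control and blank wells, and IC50 derived.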

In data set [1] the test system is human hepatocellular liver carcinoma HepG2 cells. In words: Cell Counting Kit-8 cytotoxicity assay, HepG2. The format is cell-based. The conditions noted are these: HepG2, 48 h. The method, boiled down: as §1
For orientation: Formazan colour is commonly taken as a measure of viable cells.

Data set [2] has as its system human breast adenocarcinoma MCF-7 cells. In words: Cell Counting Kit-8 cytotoxicity assay, MCF-7. The conditions noted are these: MCF7, 48 h. The class given is cell-based. The method in brief: as §1
The nature of data set [3]: In vivo pharmacokinetics after tail vein injection. To be noted: 2 h following injection, SD rats. The method, boiled down:
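Male rats (180–200 g) were fasted 12 h, then dosed into the tail vein at drug-equivalent 28 mg/kg of phosphate prodrug. Orbital-vein blood was taken at 2, 5, 10, 15, 20, 30 and 45 min and at 1, 1.5, 2, 4, 6 and 10 h, into heparinized vials. Plasma was separated (4,000 rpm, 10 min), stored at −20°C, and prodrug and released parent drug were quantified by HPLC. n=6, mean ± SD.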

Data set [4] can be described thus: In vivo biodistribution in S180 tumor-bearing mice. To be noted: iv, drug-equivalent doses of 28 mg/kg CA4P, heart, kidney, liver, spleen, lung.

A value given as a limit tells only on which side of the number the result lay.

A word on the IC50: it is the concentration that inhibits the measured activity by half. Low readings indicate higher potency, high ones lower potency.

For `COc1ccc(/C=C\c2cc(OC)c(OC)c(OC)c2)cc1O` [CA4, combretastatin A4], the IC50 is below 0.001 µM in the data set on mouse sarcoma S180 cells, 0.064 ± 0.006 µM in data set [1] and 0.004 ± 0.002 µM in data set [2].
As to `COc1ccc(/C=C\c2cc(OC)c(OC)c(OC)c2)cc1OP(=O)(O)O` [CA4P, combretastatin A4 phosphate], the half-inhibitory concentration (IC50) in the data set on mouse sarcoma S180 cells is below 0.001 µM; in data set [1], 0.179 ± 0.053 µM; in data set [2], 0.05 ± 0.008 µM. The “Detection of prodrug in plasma” value in data set [3] is given as “could not be detected”. Besides, the “Tissue detection of prodrug” value in data set [4] is “could be detected in the heart, liver, spleen, lung, kidney, and tumor”.
